In ChEMBL document CHEMBL4706580, “4-Amino-1,2,4-triazole-3-thione-derived Schiff bases as metallo-β-lactamase inhibitors” (Eur J Med Chem, 2020):
Active and inactive are the calls of the source. No cut-off for these calls is given here.

Tests used:
[1] = Inhibition of beta-lactamase VIM2 (unknown origin) expressed in Escherichia coli BL21(DE3) using imipenem as substrate by measuring substrate hydrolysis by spectrophotometric analysis
Procedure, shortened: (§1)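 Purified enzyme (overproduced in E. coli BL21(DE3), pET-9a; ion-exchange and gel filtration), 1-70 nM final. Reporter substrate 150 μM imipenem, read at 300 nm, 30 °C, 50 mM HEPES pH 7.5. Single-point screen at 100 or 200 μM; Ki from v0/vi vs [I] (0.5–1,000 μM final) assuming competitive inhibition, or Dixon plot. Triplicate.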

[2] = Inhibition of beta-lactamase VIM4 (unknown origin) expressed in Escherichia coli BL21(DE3) using imipenem as substrate by measuring substrate hydrolysis by spectrophotometric analysis; procedure, shortened: as §1
[3] = Inhibition of beta-lactamase CphA (unknown origin) expressed in Escherichia coli BL21(DE3) using imipenem as substrate by measuring substrate hydrolysis by spectrophotometric analysis
Procedure, shortened: (§2)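 Enzyme 0.2–0.8 nM in 15 mM cacodylate pH 6.5, no added zinc, pre-incubated 30 min at 21 °C with inhibitor (100 μM screen). Imipenem substrate added from 10 mM stock; hydrolysis at 300 nm, 30 °C. Residual activity vs three uninhibited samples; Ki (1–100 μM inhibitor) by Hanes linearization, competitive model. Triplicate.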

[4] = Inhibition of beta-lactamase NDM1 (unknown origin) expressed in Escherichia coli BL21(DE3) using cefotaxime/nitrocefin as substrate by measuring substrate hydrolysis at 100 uM by spectrophotometric analysis
[5] = Inhibition of beta-lactamase NDM1 (unknown origin) expressed in Escherichia coli BL21(DE3) using cefotaxime/nitrocefin as substrate by measuring substrate hydrolysis at 200 uM by spectrophotometric analysis
[6] = molecular target: Hydroxyacylglutathione hydrolase (Homo sapiens); test: Inhibition of human Glyoxalase II expressed in Escherichia coli BL21 (DE3)
[7] = Inhibition of beta-lactamase L1 (unknown origin) expressed in Escherichia coli BL21(DE3) using nitrocefin as substrate by measuring substrate hydrolysis preincubated for 30 mins by spectrophotometric analysis
Procedure, shortened: (§3)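 Enzyme 0.2–0.8 nM in 25 mM HEPES pH 7.5 with 50 μM ZnCl2 final, pre-incubated 30 min at 21 °C with inhibitor (100 μM screen). Nitrocefin 100 μM final, read at 482 nm, 30 °C. Residual activity vs three uninhibited samples; Ki (1–100 μM inhibitor) from Hanes linearization, competitive model. Triplicate.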

[8] = Inhibition of beta-lactamase VIM-2 (unknown origin) expressed in Escherichia coli LZ2310 assessed as potentiation of cefoxitin antibacterial activity by measuring cefoxitin induced diameter of inhibition zone at 40 uM incubated for 18 hrs by disk diffusion method (reference value: 14 mm)
Procedure, shortened: (§4)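 Efflux-deficient E. coli LZ2310 (NorE, MdfA, AcrA knocked out) carrying pLB-II with the cloned MBL gene. Mueller-Hinton, CLSI disk diffusion; antibiotic disks (30 µg cefoxitin for VIM-2, 10 µg ampicillin for VIM-4, 30 µg ceftazidime for NDM-1/IMP-1) loaded with inhibitor in DMSO (≤15 µL). Zone diameter after 18 h, 35 ± 1 °C; DMSO and 220 µg EDTA controls. Triplicate.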

[9] = Inhibition of beta-lactamase VIM-4 (unknown origin) expressed in Escherichia coli LZ2310 assessed as potentiation of ampicillin antibacterial activity by measuring ampicillin induced diameter of inhibition zone at 40 uM incubated for 18 hrs by disk diffusion method (reference value: 6 mm); procedure, shortened: as §4
[10] = Inhibition of beta-lactamase L1 (unknown origin) expressed in Escherichia coli BL21(DE3) using nitrocefin as substrate by measuring substrate hydrolysis at 100 uM preincubated for 30 mins by spectrophotometric analysis; procedure, shortened: as §3
[11] = Inhibition of beta-lactamase IMP-1 (unknown origin) expressed in Escherichia coli BL21(DE3) using imipenem as substrate by measuring substrate hydrolysis by spectrophotometric analysis; procedure, shortened: as §1
[12] = Inhibition of beta-lactamase NDM-1 (unknown origin) expressed in Escherichia coli LZ2310 assessed as potentiation of ceftazidime antibacterial activity by measuring ceftazidime induced diameter of inhibition zone at 80 uM incubated for 18 hrs by disk diffusion method (reference value: 15 mm); procedure, shortened: as §4
[13] = Inhibition of beta-lactamase L1 (unknown origin) expressed in Escherichia coli BL21(DE3) using nitrocefin as substrate by measuring substrate hydrolysis at 200 uM preincubated for 30 mins by spectrophotometric analysis
[14] = Inhibition of beta-lactamase VIM-2 (unknown origin) expressed in Escherichia coli LZ2310 assessed as potentiation of cefoxitin antibacterial activity by measuring cefoxitin induced diameter of inhibition zone at 80 uM incubated for 18 hrs by disk diffusion method (reference value: 14 mm); procedure, shortened: as §4
[15] = Inhibition of beta-lactamase NDM1 (unknown origin) expressed in Escherichia coli BL21(DE3) using cefotaxime/nitrocefin as substrate by measuring substrate hydrolysis by spectrophotometric analysis
Procedure, shortened: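 His-tagged enzyme from E. coli BL21(DE3) pET-15b, affinity-purified, 1-70 nM final. Reporter substrate 120 μM cefotaxime (260 nm) or 100 μM nitrocefin (482 nm), 30 °C, 50 mM HEPES pH 7.5. Inhibitor 0.5–1,000 μM final; competitive Ki from v0/vi vs [I] slope or Dixon plot. Triplicate.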

[16] = Inhibition of beta-lactamase IMP-1 (unknown origin) expressed in Escherichia coli BL21(DE3) using imipenem as substrate by measuring substrate hydrolysis at 200 uM by spectrophotometric analysis; procedure, shortened: as §1
[17] = Inhibition of beta-lactamase VIM2 (unknown origin) expressed in Escherichia coli BL21(DE3) using imipenem as substrate by measuring substrate hydrolysis at 100 uM by spectrophotometric analysis; procedure, shortened: as §1
[18] = Inhibition of beta-lactamase IMP-1 (unknown origin) expressed in Escherichia coli BL21(DE3) using imipenem as substrate by measuring substrate hydrolysis at 100 uM by spectrophotometric analysis; procedure, shortened: as §1
[19] = Inhibition of beta-lactamase VIM2 (unknown origin) expressed in Escherichia coli BL21(DE3) using imipenem as substrate by measuring substrate hydrolysis at 200 uM by spectrophotometric analysis; procedure, shortened: as §1
[20] = Inhibition of beta-lactamase IMP-1 (unknown origin) expressed in Escherichia coli LZ2310 assessed as potentiation of ceftazidime antibacterial activity by measuring ceftazidime induced diameter of inhibition zone at 40 uM incubated for 18 hrs by disk diffusion method (reference value: 9 mm); procedure, shortened: as §4
[21] = Binding affinity to beta-lactamase VIM-2 expressed in Escherichia coli BL21(DE3) assessed as change in enthalpy at 25 degC by isothermal titration calorimetry
Procedure, shortened: (§5)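 VIM-2 (19 μM) in 10 mM HEPES-NaOH, 0.15 M NaCl, 50 μM ZnSO4, pH 7.5, DMSO matched to ligand (1-2% final). One 0.5 μl then 19 × 2 μl injections of compound (200-400 μM), 150 s apart, 25 °C. Buffer dilution heats subtracted; nonlinear least-squares fit for n, Ka, ΔH; compound concentration adjusted in fitting so n ≈ 1.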

[22] = Inhibition of beta-lactamase CphA (unknown origin) expressed in Escherichia coli BL21(DE3) using imipenem as substrate by measuring substrate hydrolysis at 100 uM by spectrophotometric analysis; procedure, shortened: as §2
[23] = Binding affinity to beta-lactamase VIM-2 expressed in Escherichia coli BL21(DE3) assessed as association constant at 25 degC by isothermal titration calorimetry; procedure, shortened: as §5
[24] = Binding affinity to beta-lactamase VIM-2 expressed in Escherichia coli BL21(DE3) assessed as dissociation constant at 25 degC by isothermal titration calorimetry; procedure, shortened: as §5
[25] = Binding affinity to beta-lactamase VIM-2 expressed in Escherichia coli BL21(DE3) assessed as change in entropy at 25 degC by isothermal titration calorimetry; procedure, shortened: as §5
[26] = Binding affinity to beta-lactamase VIM-2 expressed in Escherichia coli BL21(DE3) assessed as Gibbs free energy at 25 degC by isothermal titration calorimetry; procedure, shortened: as §5
[27] = Inhibition of beta-lactamase NDM-1 (unknown origin) expressed in Escherichia coli LZ2310 assessed as potentiation of ceftazidime antibacterial activity by measuring ceftazidime induced diameter of inhibition zone at 40 uM incubated for 18 hrs by disk diffusion method (reference value: 15 mm); procedure, shortened: as §4
[28] = Inhibition of beta-lactamase CphA (unknown origin) expressed in Escherichia coli BL21(DE3) using imipenem as substrate by measuring substrate hydrolysis at 200 uM by spectrophotometric analysis

Row | Structure (SMILES) | Ki [1] [µM] | Ki [2] [µM] | Ki [3] [µM] | inhibition [4] | IC50 [6] [µM] | Ki [7] [µM] | inhibition zone (IZ) [8] [mm] | inhibition zone (IZ) [9] [mm] | inhibition [10] | Ki [15] [µM] | inhibition [16] | inhibition [18] | deltaH [21] [kcal/mol] | Ka [23] | Kd [24] [µM] | -TdeltaS [25] [kcal/mol] | deltaG [26] [kcal/mol] | also measured
1 | Cc1ccccc1-c1n[nH]c(=S)n1/N=C/c1ccc(O)cc1O | 7 | 0.4 | 62 | inactive | 19 | 31 | 14 | 6 |  |  |  |  |  |  |  |  |  | inhibition [5]: inactive
2 | Oc1ccc(/C=N/n2c(-c3ccccc3-c3ccccc3)n[nH]c2=S)c(O)c1 | 4.5 | 9 |  |  |  |  |  |  | inactive | 6.4 |  |  |  |  |  |  |  | Ki [11]: 12 µM; inhibition zone (IZ) [12]: 15 mm; inhibition [13]: inactive; inhibition zone (IZ) [14]: 14 mm
3 | O=C(O)c1ccccc1/C=N/n1c(-c2ccc(Cl)cc2)n[nH]c1=S |  | 7 |  |  |  |  |  |  | 60% | 7.6 | inactive | inactive |  |  |  |  |  | inhibition [17]: inactive; inhibition zone (IZ) [12]: 15 mm; inhibition [19]: inactive
4 | O=C(O)c1ccccc1/C=N/n1c(-c2ccc3ccccc3c2)n[nH]c1=S | 0.7 | 0.4 |  |  | 13.2 | 4.62 | 15 |  |  | 2.3 |  |  | -3.3 | 1.4 10^6/M | 0.713 | 5.1 | -8.4 | inhibition zone (IZ) [20]: 9 mm; Ki [11]: 10.6 µM; inhibition [22]: inactive; inhibition zone (IZ) [27]: 15 mm; inhibition [28]: inactive
5 | O=C(O)c1ccccc1/C=N/n1c(-c2cc(Cl)cc(Cl)c2)n[nH]c1=S | 3 | 0.8 | 4 |  |  | 3 | 14 | 6 |  | 30 |  | 53% | -3.1 | 1.2 10^6/M | 0.863 | 4.3 | -8.2 | 
6 | Oc1ccc(/C=N/n2c(-c3ccccc3O)n[nH]c2=S)c(O)c1 | 2 | 0.5 | 6 | inactive |  |  | 14 | 6 | 31% |  | inactive | inactive | -9.6 | 3.4 10^6/M | 2.98 | -2.1 | -7.5 | inhibition [5]: inactive
7 | COc1ccc(O)c(-c2n[nH]c(=S)n2/N=C/c2ccccc2C(=O)O)c1 | 0.7 | 0.5 | 13 |  |  | 9 | 14 | 6 |  | 27 | inactive | inactive | -6.3 | 2.6 10^6/M | 0.389 | 2.4 | -8.7 | 
8 | Cc1ccccc1-c1n[nH]c(=S)n1/N=C/c1ccc(OCc2ccccc2)cc1 |  | 2.1 | 22 | inactive | 5.9 | 12 |  | 6 |  |  |  |  |  |  |  |  |  | inhibition zone (IZ) [20]: 9 mm; Ki [11]: 0.3 µM; inhibition [17]: inactive; inhibition [5]: inactive; inhibition [19]: inactive
9 | Cc1ccccc1-c1n[nH]c(=S)n1/N=C/c1ccc(O)c(C(=O)O)c1 | 2 | 1.4 |  |  |  | 13 | 14 | 6 |  |  |  | 45% | -9.1 | 7.7 10^6/M | 1.3 | -1.1 | -8 | inhibition [22]: 39%
10 | O=C(O)c1ccccc1/C=N/n1c(-c2ccccc2)n[nH]c1=S | 2.7 | 1.4 | 58 |  | 25.5 | 5 | 20 |  |  | 38 | inactive | inactive | -3.6 | 1.9 10^6/M | 0.519 | 4.9 | -8.5 | 
11 | Oc1ccc(/C=N/n2c(-c3cccc(Br)c3)n[nH]c2=S)c(O)c1 | 0.62 | 13 |  | 45% |  |  |  |  | inactive |  | inactive | inactive | -10.4 | 3.1 10^6/M | 0.323 | -1.6 | -8.8 | inhibition [13]: inactive
